Data as given in ChEMBL document CHEMBL2046332, “Substrate analog studies of the ω-regiospecificity of Mycobacterium tuberculosis cholesterol metabolizing cytochrome P450 enzymes CYP124A1, CYP125A1 and CYP142A1” (Bioorg Med Chem, 2012).
The source made the active and inactive calls. The rule behind the calls is not given here.

What was measured:
[1] = tested on: Mycobacterium tuberculosis; experiment: Binding affinity to Mycobacterium tuberculosis CYP124A1 assessed as type 1a binding mode at > 0.05 to 0.2 uM by UV-visible spectrophotometry
Outline: (§1)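 Spectral titration of each P450 with steroid solubilised in methyl β-cyclodextrin. Ligand-induced low-spin/high-spin shifts were followed in the Soret region and at ~650 nm to assign binding type. Absolute spectra of the P450–steroid complexes were also examined.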

[2] = tested on: Mycobacterium tuberculosis; experiment: Binding affinity to Mycobacterium tuberculosis CYP124A1 assessed as type 1 binding mode at 0.05 to 0.2 uM by UV-visible spectrophotometry; outline: as §1
[3] = target: T1, Steroid C26-monooxygenase (Mycobacterium tuberculosis, UniProt P9WPP1); experiment: Binding affinity to Mycobacterium tuberculosis CYP125A1 by UV-visible spectrophotometry; details: read-out: Kd(app); outline: as §1
T1 sequence (P9WPP1 whole entry): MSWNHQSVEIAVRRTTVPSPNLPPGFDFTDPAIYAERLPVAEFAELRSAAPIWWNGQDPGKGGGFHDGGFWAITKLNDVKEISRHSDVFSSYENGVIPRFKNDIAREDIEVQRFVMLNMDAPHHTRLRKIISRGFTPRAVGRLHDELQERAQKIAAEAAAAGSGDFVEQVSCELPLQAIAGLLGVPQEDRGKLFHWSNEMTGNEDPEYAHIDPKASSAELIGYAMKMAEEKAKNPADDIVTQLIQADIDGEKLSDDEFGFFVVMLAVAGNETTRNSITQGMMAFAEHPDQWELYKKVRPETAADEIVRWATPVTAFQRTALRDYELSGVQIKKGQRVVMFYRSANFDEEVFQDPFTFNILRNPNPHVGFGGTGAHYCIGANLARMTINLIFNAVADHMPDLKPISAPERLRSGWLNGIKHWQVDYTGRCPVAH

[4] = target: T1, Steroid C26-monooxygenase; experiment: Binding affinity to Mycobacterium tuberculosis CYP125A1 assessed as type 1 binding mode at 0.05 to 0.2 uM by UV-visible spectrophotometry; outline: as §1
[5] = Binding affinity to Mycobacterium tuberculosis CYP142A1 by UV-visible spectrophotometry; details: read-out: Kd(app); outline: as §1
[6] = target: T1, Steroid C26-monooxygenase; experiment: Activity of Mycobacterium tuberculosis CYP125A1 assessed as apparent turnover number at 50 uM incubated for 1 hr at 25 degC by GC-MS method
Outline: (§2)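 Each P450 (250 nM) was incubated with 50 μM substrate, 5 μg catalase, 50 μg/mL ferredoxin, 0.16 U/mL ferredoxin-NADP+ reductase, and an NADPH-regenerating system (1 mM glucose-6-phosphate, 2.4 U/mL G6P dehydrogenase, 5 mM MgCl2, 800 μM NADP+). Buffer was 50 mM potassium phosphate pH 7.5, 25 °C, 1 h. Quenched with HCl, extracted into hexanes, TMS-derivatised, GC-MS. Controls lacked P450 or NADPH.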

[7] = tested on: Mycobacterium tuberculosis; experiment: Binding affinity to Mycobacterium tuberculosis CYP142A1 assessed as type 1 binding mode at 0.05 to 0.2 uM by UV-visible spectrophotometry; outline: as §1
[8] = target: T1, Steroid C26-monooxygenase; experiment: Activity of Mycobacterium tuberculosis CYP125A1 assessed as relative apparent turnover number at 50 uM incubated for 1 hr at 25 degC by GC-MS method relative to cholesterol
[9] = tested on: Mycobacterium tuberculosis; experiment: Activity of Mycobacterium tuberculosis CYP124A1 assessed as relative apparent turnover number at 50 uM incubated for 1 hr at 25 degC by GC-MS method relative to cholesterol
[10] = tested on: Mycobacterium tuberculosis; experiment: Activity of Mycobacterium tuberculosis CYP124A1 assessed as apparent turnover number at 50 uM incubated for 1 hr at 25 degC by GC-MS method; outline: as §2

Q: Which results are given for `CC=C(C)CCC[C@@H](C)[C@H]1CC[C@H]2[C@@H]3CC=C4C[C@@H](O)CC[C@]4(C)[C@H]3CC[C@]12C` (mixture of isomers)?
A: Activity [1]: Active; Activity [2]: Active; Kd [3]: 450 nM; Activity [4]: Active; Kd [5]: 160 nM; Kcat(app) [6]: 0.135 s⁻¹; Activity [7]: Active; Activity [8]: 29.9%; Activity [9]: 22.4%; Kcat(app) [10]: 0.005 s⁻¹
